The values below come from ChEMBL document CHEMBL3351834, “Jalapinoside, a macrocyclic bisdesmoside from the resin glycosides of Ipomea purga, as a modulator of multidrug resistance in human cancer cells” (J Nat Prod, 2015).

In experiment [1] the test system is MCF7. Kind of experiment: Cytotoxicity against human MCF7 cells assessed as growth inhibition after 72 hrs by SRB assay. Type of experiment: functional, cell-based. The following applies: MCF7, 72 h. Summed up: (§1)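 SRB assay. Log-phase cells, RPMI 1640 + 10% FBS, treated in triplicate with test samples at 0.2−25 μg/mL, 72 h at 37 °C, 5% CO2, static conditions. IC50 (50% inhibition of control growth) read from a semilog plot of concentration (μg/mL) against % growth inhibition. Resistant subline kept in 0.192 μg/mL vinblastine; a vinblastine-free stock also maintained.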

The test system of experiment [2] is MCF7. Kind of experiment: Cytotoxicity against human MCF7 cells assessed as growth inhibition after 72 hrs by SRB assay in presence of vinblastine. Type of experiment: functional, cell-based. The following applies: MCF7, 72 h. The gist of the method:
as §1
(In general: The SRB assay estimates cell density from bound dye.)

In experiment [3] the test system is MCF7. The experiment can be described thus: Cytotoxicity against vinblastin-sensitive human MCF7 cells assessed as growth inhibition after 72 hrs by SRB assay. Type of experiment: functional, cell-based. The following applies: MCF7, 72 h. The gist of the method: as §1
Experiment [4] has as its system MCF7. Kind of experiment: Reversal of multidrug-resistance in human MCF7 cells assessed as reduction in vinblastine IC50 at 25 ug/ml relative to IC50 vinblastine alone. Type of experiment: functional. The gist of the method: (§2)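 Modulation by SRB assay. MCF-7 or MCF-7/Vin cells exposed 72 h to vinblastine (0.000 64−10 μg/mL) with or without glycolipid at 25 or 5 μg/mL (water−DMSO 9:1). Vinblastine IC50 taken from a semilog growth-inhibition plot. Reserpine 5 μg/mL as reference modulator. Reversal fold = IC50 of vinblastine alone ÷ IC50 with test compound.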

In experiment [5] the test system is MCF7. The experiment can be described thus: Reversal of multidrug-resistance in human MCF7 cells in presence of vinblastine assessed as reduction in vinblastine IC50 at 25 ug/ml relative to IC50 vinblastine alone. Type of experiment: functional. The gist of the method:
as §2

Experiment [6] has as its system MCF7. Kind of experiment: Reversal of multidrug-resistance in vinblastin-sensitive human MCF7 cells assessed as reduction in vinblastine IC50 at 25 ug/ml relative to IC50 vinblastine alone. Type of experiment: functional. Summed up:
as §2

≈ marks a conversion by molar mass, not a printed value.

In general, IC50 refers to the point on the concentration scale where inhibition reaches its midpoint.

Regarding `CC[C@]1(O)C[C@@H]2CN(CCc3c([nH]c4ccccc34)[C@@](C(=O)OC)(c3cc4c(cc3OC)N(C)[C@H]3[C@@](O)(C(=O)OC)[C@H](OC(C)=O)[C@]5(CC)C=CCN6CC[C@]43[C@@H]65)C2)C1` [VINBLASTINE], the IC50 with MCF7 [1] was found to be 1.02 µg/mL (≈ 1.26 µM); with MCF7 [2] it was 1.22 µg/mL.
For the molecule `CCCCCCCCCCCC(=O)O[C@H]1[C@@H](O)[C@@H](C)O[C@@H](O[C@@H]2[C@@H](O[C@@H]3O[C@H](CO)[C@@H](O)[C@H](O)[C@H]3O[C@@H]3O[C@H](C)[C@@H](O)[C@H](OC(=O)[C@@H](C)CC)[C@H]3O)[C@@H](OC(=O)[C@@H](C)CC)[C@H](O[C@H]3[C@@H]4O[C@H]5[C@H](O[C@H](CCC)CCCCCCC[C@H](O[C@@H]6O[C@H](C)[C@@H](O)[C@H](O)[C@H]6O)CC(=O)O[C@H]3[C@H](O)[C@@H](COC(C)=O)O4)O[C@H](C)[C@@H](O)[C@@H]5O)O[C@H]2C)[C@@H]1O`, the IC50 in the experiment on MCF7 [1], in the experiment with MCF7 [2] and with MCF7 [3] was less than 0.00064 µg/mL each time. For the same molecule, the entries for the “fold change (FC)” value with MCF7 [4], in the experiment on MCF7 [5] and in the experiment with MCF7 [6] were more than 1593, more than 1906.3 and 73.4, respectively.
Turning to `COC(=O)[C@H]1[C@H]2C[C@@H]3c4[nH]c5cc(OC)ccc5c4CCN3C[C@H]2C[C@@H](OC(=O)c2cc(OC)c(OC)c(OC)c2)[C@@H]1OC` [RESERPINE], the IC50 worked out at 0.037 µg/mL (≈ 0.0608 µM) in the experiment on MCF7 [1], 0.31 µg/mL in the experiment with MCF7 [2] and 0.003 µg/mL (≈ 0.00493 µM) in the experiment on MCF7 [3].
